{"data": "Published values pooled from the literature", "target": "Mitogen-activated protein kinase 11 (MAPK11, Homo sapiens, UniProt Q15759)", "note": "Lines come from different studies, so protocols differ."}
{"Structure (SMILES)": "O=C(NS(=O)(=O)c1ccc(NCC2CCOCC2)c([N+](=O)[O-])c1)c1ccc(N2CCN(Cc3ccc(C(F)(F)F)cc3-c3ccc(Cl)cc3)CC2)cc1Oc1cnc2[nH]ccc2c1", "assay": "cell-free assay, competition with immobilised ligand", "conditions": "1 µM", "measurement": "remaining binding", "result": "78%"}
{"Structure (SMILES)": "c1ccc(CNc2nc(N3CCOc4ccccc43)nc3c2CCCC3)cc1", "assay": "target engagement in cells, inhibitor, chemoproteomics", "conditions": "20 mM", "measurement": "inhibition", "result": "-9.7%"}
{"Structure (SMILES)": "CC(C)(C)c1nc2c(s1)c1nc(N)ncc1c1ccc(NS(=O)(=O)c3c(F)cccc3F)c(F)c12", "assay": "enzyme activity, inhibitor, radiometric", "conditions": "1 µM", "measurement": "remaining activity", "result": "101%"}
{"Structure (SMILES)": "COc1cc(Nc2cnc(C#N)c(O[C@H](C)CN(C)C)n2)ncc1-c1cnn(C)c1", "assay": "enzyme activity, inhibitor, radiometric", "conditions": "1 µM", "measurement": "remaining activity", "result": "96%"}
{"Structure (SMILES)": "Cn1c2c(c3ccc(Cl)c(Cl)c31)C(C#N)C(C)(C)NC2=O (stereo not shown)", "assay": "thermal stability, DSF", "conditions": "10 µM", "measurement": "ΔTm", "result": "0.8 °C"}
{"Structure (SMILES)": "O=C(Nc1cnc(Oc2ccc(F)cc2)nc1)N1CCc2ncccc2[C@@H]1c1ccc(F)cc1", "assay": "cell-free assay, competition with immobilised ligand", "conditions": "1 µM", "measurement": "remaining binding", "result": "84%"}
{"Structure (SMILES)": "CCN(CC)CCNC(=O)c1c(C)[nH]c(/C=C2\\C(=O)Nc3ccc(F)cc32)c1C", "assay": "enzyme activity, inhibitor", "conditions": "10 µM", "measurement": "inhibition", "result": "3%"}
{"Structure (SMILES)": "Cn1c2c(Cl)c(Cl)ccc2c2cc(N)[nH]c(=O)c21", "assay": "thermal stability, DSF", "conditions": "10 µM", "measurement": "ΔTm", "result": "1.8 °C"}
{"Structure (SMILES)": "Cn1c(=O)n(-c2ccc(C(C)(C)C#N)cc2)c2c3cc(-c4cnc5ccccc5c4)ccc3ncc21", "assay": "enzyme activity, inhibitor", "conditions": "10 µM", "measurement": "remaining activity", "result": "96%"}
{"Structure (SMILES)": "CN([C@@H]1CCc2c(CC(=O)O)c3cc(S(C)(=O)=O)ccc3n2C1)S(=O)(=O)c1ccc(F)cc1", "assay": "cell-free assay, competition with immobilised ligand", "conditions": "1 µM", "measurement": "remaining binding", "result": "83%"}
{"Structure (SMILES)": "CN1CCC2(CC1)NC(=O)c1c(c3ccc(Cl)c(Cl)c3n1C)C2C#N (racemic)", "assay": "thermal stability, DSF", "conditions": "10 µM", "measurement": "ΔTm", "result": "0.4 °C"}
{"Structure (SMILES)": "Cc1sc(C(=O)NC2COC2)cc1-n1cc(NC(=O)Nc2c(F)cccc2Cl)cn1", "assay": "enzyme activity, inhibitor", "conditions": "10 µM", "measurement": "remaining activity", "result": "94.3%"}
{"Structure (SMILES)": "CNC(=O)c1cc(Oc2ccc(NC(=O)Nc3ccc(Cl)c(C(F)(F)F)c3)cc2)ccn1", "assay": "cell-free assay", "conditions": "0.5 µM", "measurement": "remaining signal", "result": "46.9%"}
{"Structure (SMILES)": "NS(=O)(=O)c1cc(NC(=O)Cc2ccccc2)ccc1Oc1cccc(Cl)c1", "assay": "cell-free assay, competition with immobilised ligand", "conditions": "1 µM", "measurement": "remaining binding", "result": "100%"}
{"Structure (SMILES)": "Nc1nc(NC2CCCCC2)sc1C(=O)c1ccccc1", "assay": "enzyme activity, inhibitor", "conditions": "10 µM", "measurement": "remaining activity", "result": "22%"}
{"Structure (SMILES)": "CO[C@@H](C)c1c(Nc2ccc([C@@H](N(C)C(=O)C3CCS(=O)(=O)CC3)C(F)(F)F)cc2)cnc2cc(Cl)nn12", "assay": "cell-free assay, competition with immobilised ligand", "conditions": "1 µM", "measurement": "remaining binding", "result": "86%"}
{"Structure (SMILES)": "Cc1cnc(NC2CCOCC2)nc1-n1cnc(C(=O)NC(CN)c2cc(F)cc(Cl)c2)c1 (stereo not shown)", "assay": "enzyme activity, inhibitor, radiometric", "conditions": "1 µM", "measurement": "remaining activity", "result": "78%"}
{"Structure (SMILES)": "Cc1noc([C@H]2C[C@@H](c3ccc(C(F)(F)F)cc3)CN(C(=O)N3CCS(=O)(=O)C3)C2)n1", "assay": "cell-free assay, competition with immobilised ligand", "conditions": "1 µM", "measurement": "remaining binding", "result": "100%"}
{"Structure (SMILES)": "Cc1cc(NC(=O)c2cccc3cc(-c4cccc5[nH]nc(N)c45)ccc23)ccc1F", "assay": "enzyme activity, inhibitor", "conditions": "0.1 µM", "measurement": "activity vs control", "result": "69%"}
{"Structure (SMILES)": "Cn1c2c(c3ccc(Cl)c(Cl)c31)C(C#N)C1(CCCCC1)NC2=O (racemic)", "assay": "thermal stability, DSF", "conditions": "10 µM", "measurement": "ΔTm", "result": "0.1 °C"}
{"Structure (SMILES)": "Cc1cc(-n2nc(Cc3cc(F)cc(C(F)(F)F)c3)nc2C)ccc1C(N)=O", "assay": "cell-free assay, competition with immobilised ligand", "conditions": "1 µM", "measurement": "remaining binding", "result": "90%"}
{"Structure (SMILES)": "Nc1ncnc2occ(-c3ccc(NC(=O)Nc4cc(C(F)(F)F)ccc4F)cc3)c12", "assay": "cell-free assay, inhibitor", "conditions": "20 µM", "measurement": "remaining signal", "result": "0%"}
